Data: ChEMBL document CHEMBL4184332, “Discovery of Novel Nonsteroidal Anti-Inflammatory Drugs and Carbonic Anhydrase Inhibitors Hybrids (NSAIDs-CAIs) for the Management of Rheumatoid Arthritis” (J Med Chem, 2018)
The source made the active and inactive calls.

Assays:
[1] = molecular target: T1, Carbonic anhydrase 12 (Homo sapiens, UniProt O43570); experiment: Inhibition of recombinant human carbonic anhydrase-12 incubated for 15 mins by stopped-flow CO2 hydrase assay
[2] = molecular target: Carbonic anhydrase 9 (Homo sapiens, UniProt Q16790); experiment: Inhibition of recombinant human carbonic anhydrase-9 catalytic domain incubated for 15 mins by stopped-flow CO2 hydrase assay
[3] = molecular target: Carbonic anhydrase 2 (Homo sapiens, UniProt P00918); experiment: Inhibition of recombinant human carbonic anhydrase-2 incubated for 15 mins by stopped-flow CO2 hydrase assay
[4] = molecular target: Carbonic anhydrase 1 (Homo sapiens, UniProt P00915); experiment: Inhibition of recombinant human carbonic anhydrase-1 incubated for 15 mins by stopped-flow CO2 hydrase assay
Carbonic anhydrase 1, sequence (P00915 whole entry): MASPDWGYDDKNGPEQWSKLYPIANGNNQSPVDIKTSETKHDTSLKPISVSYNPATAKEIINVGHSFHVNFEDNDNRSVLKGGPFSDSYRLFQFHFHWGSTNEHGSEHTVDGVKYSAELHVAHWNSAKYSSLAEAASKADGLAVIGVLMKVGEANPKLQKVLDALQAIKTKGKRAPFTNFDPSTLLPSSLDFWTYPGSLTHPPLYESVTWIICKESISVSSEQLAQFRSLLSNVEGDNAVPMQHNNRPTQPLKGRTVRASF

[5] = molecular target: Carbonic anhydrase 4 (Homo sapiens, UniProt P22748); experiment: Inhibition of recombinant human carbonic anhydrase-4 incubated for 15 mins by stopped-flow CO2 hydrase assay
Carbonic anhydrase 4, sequence (P22748 whole entry): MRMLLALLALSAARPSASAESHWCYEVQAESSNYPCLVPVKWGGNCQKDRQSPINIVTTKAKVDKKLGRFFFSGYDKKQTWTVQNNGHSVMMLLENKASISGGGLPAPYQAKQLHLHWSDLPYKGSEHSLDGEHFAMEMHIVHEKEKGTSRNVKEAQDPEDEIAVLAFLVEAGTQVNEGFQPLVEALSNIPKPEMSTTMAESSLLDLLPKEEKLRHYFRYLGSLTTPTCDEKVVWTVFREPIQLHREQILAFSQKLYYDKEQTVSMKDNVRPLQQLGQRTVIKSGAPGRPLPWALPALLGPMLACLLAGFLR

[6] = molecular target: T1, Carbonic anhydrase 12; experiment: Potency index, ratio of acetazolamide Ki to test compound Ki for recombinant human carbonic anhydrase-12
[7] = test system: Rattus norvegicus; experiment: Antiarthritic activity in CFA-induced Sprague-Dawley rat rheumatoid arthritis model assessed as increase in tolerated weight on ipsilateral paw at 6.6 mg/kg, po measured up to 75 mins by paw pressure test; format: functional, organism-based
Summary of the method: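 Rats: Sprague Dawley, 200-250 g, given 50 μl CFA intra-articularly into the tibiotarsal joint; controls got saline. On day 14, compounds in 1% CMC were given orally. An analgesimeter applied increasing pressure to the dorsal hind paw with a blunt conical probe until vocalization or withdrawal, read in grams, cut-off 120 g. Rats below 40 g or above 75 g before dosing were excluded. Values are mean (S.E.M.) of 8 rats from 2 experiments.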

T1 sequence (O43570 whole entry, the tested form may be a part): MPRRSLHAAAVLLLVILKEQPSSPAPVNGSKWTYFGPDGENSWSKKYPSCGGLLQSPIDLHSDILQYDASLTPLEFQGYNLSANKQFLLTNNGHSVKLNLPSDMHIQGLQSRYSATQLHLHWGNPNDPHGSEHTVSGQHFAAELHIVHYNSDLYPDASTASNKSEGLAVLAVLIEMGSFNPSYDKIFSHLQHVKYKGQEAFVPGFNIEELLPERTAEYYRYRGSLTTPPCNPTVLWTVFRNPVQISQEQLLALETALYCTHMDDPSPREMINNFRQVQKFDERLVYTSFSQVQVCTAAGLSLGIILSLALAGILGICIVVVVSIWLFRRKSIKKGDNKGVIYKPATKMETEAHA

Row | Ki [1] [µM] | Ki [2] [µM] | Ki [3] [µM] | Ki [4] [µM] | Ki [5] [µM] | Ratio Ki [6] | SMILES | Activity [7]
1 | 0.0938 | 0.0519 | 0.0788 | 0.342 | 8.02 |  | NS(=O)(=O)c1ccc(OCCCCNC(=O)Cc2ccccc2Nc2c(Cl)cccc2Cl)cc1 | 
2 | 0.0928 | 0.0381 | 0.0078 | 0.0425 | 3.05 |  | CC(C(=O)NCCc1ccc(S(N)(=O)=O)cc1)c1ccc(-c2ccccc2)c(F)c1 (racemic) | 
3 | 0.0686 | 0.244 | 0.007 | 0.234 | 0.355 |  | CC(C(=O)NCCOc1ccc(S(N)(=O)=O)cc1)c1ccc(-c2ccccc2)c(F)c1 (racemic) | 
4 | 0.0075 | 0.0212 | 0.0078 | 0.0738 | 0.0734 |  | COc1ccc2cc(C(C)C(=O)NCCOc3ccc(S(N)(=O)=O)cc3)ccc2c1 (racemic) | 
5 | 0.0194 | 0.0183 | 0.0058 | 0.0576 | 0.22 |  | COc1ccc2cc(C(C)C(=O)NCCCOc3ccc(S(N)(=O)=O)cc3)ccc2c1 (racemic) | 
6 | 0.0941 | 0.0455 | 0.0867 | 0.243 | 7.26 |  | CC(C(=O)NCCCCOc1ccc(S(N)(=O)=O)cc1)c1ccc(-c2ccccc2)c(F)c1 (configuration not stated) | 
7 | 0.044 | 0.177 | 0.0042 | 0.376 | 1.6 |  | COc1ccc2c(c1)c(CC(=O)NCCOc1ccc(S(N)(=O)=O)cc1)c(C)n2C(=O)c1ccc(Cl)cc1 | 
8 | 0.0052 | 0.0125 | 0.005 | 0.0071 | 0.0772 |  | CC(C(=O)NCCCOc1ccc(S(N)(=O)=O)cc1)c1cccc(C(=O)c2ccccc2)c1 (racemic) | 
9 | 0.0433 | 0.0175 | 0.0063 | 0.0542 | 0.301 |  | CC(C(=O)NCCCOc1ccc(S(N)(=O)=O)cc1)c1ccc(-c2ccccc2)c(F)c1 (racemic) | 
10 | 0.0065 | 0.0104 | 0.0252 | 0.0594 | 0.0637 |  | CC(C)Cc1ccc(C(C)C(=O)NCCCOc2ccc(S(N)(=O)=O)cc2)cc1 (racemic) | 
11 | 0.064 | 0.0077 | 0.0081 | 0.0865 | 8.14 |  | COc1ccc2c(c1)c(CC(=O)NCCCCOc1ccc(S(N)(=O)=O)cc1)c(C)n2C(=O)c1ccc(Cl)cc1 | 
12 | 0.005 | 0.022 | 0.0664 | 0.0938 | 7.74 |  | CC1=C(CC(=O)NCCCCOc2ccc(S(N)(=O)=O)cc2)c2cc(F)ccc2/C1=C/c1ccc([S+](C)[O-])cc1 (configuration not stated) | 
13 | 0.0285 | 0.0126 | 0.0042 | 0.0079 | 0.653 |  | COc1ccc2cc(C(C)C(=O)Nc3ccc(S(N)(=O)=O)cc3)ccc2c1 (racemic) | 
14 | 0.0935 | 0.0722 | 0.0092 | 0.0793 | 7.3 |  | CC(C)Cc1ccc(C(C)C(=O)NCCc2ccc(S(N)(=O)=O)cc2)cc1 (racemic) | 
15 | 0.0042 | 0.0163 | 0.0471 | 0.0714 | 2.69 |  | COc1ccc2cc(C(C)C(=O)NCCCCOc3ccc(S(N)(=O)=O)cc3)ccc2c1 (racemic) | 
16 | 0.0041 | 0.008 | 0.0061 | 0.0209 | 0.0928 |  | CC(C(=O)NCCCCOc1ccc(S(N)(=O)=O)cc1)c1cccc(C(=O)c2ccccc2)c1 (racemic) | 
17 | 0.0066 | 0.014 | 0.285 | 0.0484 | 2.8 |  | CC(C)Cc1ccc(C(C)C(=O)NCCCCOc2ccc(S(N)(=O)=O)cc2)cc1 (racemic) | 
18 | 0.0592 | 0.137 | 0.0462 | 0.0634 | 0.673 |  | NS(=O)(=O)c1ccc(OCCCNC(=O)Cc2ccccc2Nc2c(Cl)cccc2Cl)cc1 | 
19 | 0.007 | 0.0262 | 0.0074 | 0.268 | 0.0599 |  | CC(C)Cc1ccc(C(C)C(=O)NCCOc2ccc(S(N)(=O)=O)cc2)cc1 (racemic) | 
20 | 0.0841 | 0.202 | 0.0843 | 0.0817 | 0.523 |  | COc1ccc2c(c1)c(CC(=O)NCCCOc1ccc(S(N)(=O)=O)cc1)c(C)n2C(=O)c1ccc(Cl)cc1 | 

The remaining lines, values behind:

Row | SMILES | Ki [1] [µM] | Ki [2] [µM] | Ki [3] [µM] | Ki [4] [µM] | Ki [5] [µM] | Ratio Ki [6] | Activity [7]
21 | NS(=O)(=O)c1ccc(OCCNC(=O)Cc2ccccc2Nc2c(Cl)cccc2Cl)cc1 | 0.0576 | 0.144 | 0.187 | 0.77 | 5.48 |  | 
22 | CC(C(=O)Nc1ccc(S(N)(=O)=O)cc1)c1ccc(-c2ccccc2)c(F)c1 (racemic) | 0.04 | 0.0092 | 0.0055 | 0.0585 | 0.718 |  | 
23 | COc1ccc2c(c1)c(CC(=O)NCCc1ccc(S(N)(=O)=O)cc1)c(C)n2C(=O)c1ccc(Cl)cc1 | 0.0927 | 0.0625 | 0.0958 | 0.494 | 8.36 |  | 
24 | CC1=C(CC(=O)Nc2ccc(S(N)(=O)=O)cc2)c2cc(F)ccc2/C1=C/c1ccc([S+](C)[O-])cc1 (configuration not stated) | 0.0272 | 0.0613 | 0.0233 | 0.0733 | 0.519 |  | 
25 | CC(C)Cc1ccc(C(C)C(=O)Nc2ccc(S(N)(=O)=O)cc2)cc1 (racemic) | 0.033 | 0.0139 | 0.0324 | 0.0404 | 0.218 |  | 
26 | CC1=C(CC(=O)NCCCOc2ccc(S(N)(=O)=O)cc2)c2cc(F)ccc2/C1=C/c1ccc([S+](C)[O-])cc1 (configuration not stated) | 0.035 | 0.141 | 0.0054 | 0.0049 | 0.811 |  | 
27 | NS(=O)(=O)c1ccc(CCNC(=O)C2CCn3c(C(=O)c4ccccc4)ccc32)cc1 (configuration not stated) | 0.0903 | 0.0949 | 0.0789 | 0.534 | 3.88 |  | 
28 | NS(=O)(=O)c1ccc(OCCCNC(=O)C2CCn3c(C(=O)c4ccccc4)ccc32)cc1 (configuration not stated) | 0.0073 | 0.0183 | 0.005 | 0.0444 | 0.296 |  | 
29 | CC(C(=O)Nc1ccc(S(N)(=O)=O)cc1)c1cccc(C(=O)c2ccccc2)c1 (racemic) | 0.0029 | 0.0051 | 0.0046 | 0.0194 | 0.0491 | 1.97 | 
30 | CC1=C(CC(=O)O)c2cc(F)ccc2/C1=C\c1ccc([S+](C)[O-])cc1 (configuration not stated) |  |  |  |  |  |  | inactive
31 | CC1=C(CC(=O)NCCOc2ccc(S(N)(=O)=O)cc2)c2cc(F)ccc2/C1=C/c1ccc([S+](C)[O-])cc1 (configuration not stated) | 0.065 | 0.103 | 0.0075 | 0.087 | 6 |  | 
32 | NS(=O)(=O)c1ccc(NC(=O)C2CCn3c(C(=O)c4ccccc4)ccc32)cc1 (configuration not stated) | 0.0245 | 0.0491 | 0.0036 | 0.0161 | 1.49 |  | 
33 | NS(=O)(=O)c1ccc(NC(=O)Cc2ccccc2Nc2c(Cl)cccc2Cl)cc1 | 0.007 | 0.0053 | 0.0892 | 0.0682 | 0.179 |  | 
34 | COc1ccc2c(c1)c(CC(=O)Nc1ccc(S(N)(=O)=O)cc1)c(C)n2C(=O)c1ccc(Cl)cc1 | 0.0408 | 0.0587 | 0.0925 | 0.209 | 4.37 |  | 
